Series [1] deals with L1210. The experiment in a line: In vitro antitumor activity against cyclophosphamide-resistant L1210/CP cells. The series is classed as functional, Mus musculus. The procedure, abridged: (§1)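 Clonogenic survival assay in wild-type or cyclophosphamide-resistant L1210 and P388 cells with 1-h drug exposure. LC99 is the concentration that lowers colony formation to 1% of control. It comes from linear regression of log surviving fraction vs concentration over the linear portion, using at least three determinations. Standard errors are within ±10%.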

For series [2], the system named is L1210. As to the kind of experiment: In vitro antitumor activity against wild-type L1210/0 cells. The series is classed as functional, Mus musculus. In short, it runs like this:
as §1

Series [3] concerns P388. The experiment in a line: In vitro antitumor activity against cyclophosphamide-resistant P388/CP cells. It counts as functional, Mus musculus. The procedure, abridged:
as §1

Series [4] deals with P388. As to the kind of experiment: In vitro antitumor activity against wild-type P388/0 cells. It counts as functional, Mus musculus. The procedure, abridged:
as §1

Series [5] can be described thus: Hydrolysis rate constant at pH 7.4 and 50 mM HEPES buffer. It counts as ADME. In short, it runs like this: (§2)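 Spectrophotometric hydrolysis assay of model perhydrooxazines at 37 °C. Buffer strength was varied by mixing a stock of 0.25 M HEPES, phenol red (10 mg/100 mL) and KCl (μ = 0.20) with a matching stock that lacked HEPES. Substrate was added in DMSO (1:4 v/v) at a perhydrooxazine:buffer molar ratio of 0.1, with DMSO in the reference cell. The phenol red absorbance rise at 560 nm was read over 1 h. k came from the slope of ln(A∞ − At) vs time.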

Series [6] is described as follows: Hydrolysis rate constant at pH 7.4 and 12.5 mM HEPES buffer. It counts as ADME. In short, it runs like this:
as §2

A short description of series [7]: Hydrolysis rate constant at pH 7.4 and 25 mM HEPES buffer. It counts as ADME. In short, it runs like this:
as §2

In series [8] the test system is L1210. As to the kind of experiment: In vivo antitumor activity against intraperitoneal murine wild type L1210 Leukemia cells at 510 umol/kg. The series is classed as functional, Mus musculus.
The test system of series [9] is L1210. The experiment in a line: In vivo antitumor activity against intraperitoneal murine wild type L1210 Leukemia cells at 340 umol/kg. It counts as functional, Mus musculus.
Series [10] has as its system L1210. The experiment in a line: Ratio of resistance factor LC99 […] to that of LC99 […]. It counts as functional, Mus musculus. In short, it runs like this: (§3)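 Resistance factor is LC99 in the cyclophosphamide-resistant line divided by LC99 in the wild-type line. Each LC99 is from a clonogenic assay with 1-h drug exposure: the concentration that reduces colonies to 1% of control, by linear regression of log survival vs concentration from at least three determinations.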

For series [11], the system named is P388. As to the kind of experiment: Ratio of resistance factor LC99 […] to that of LC99 […]. It counts as functional, Mus musculus. In short, it runs like this:
as §3

In series [12] the test system is L1210. The experiment in a line: In vivo antitumor activity against intraperitoneal murine wild type L1210 Leukemia cells at 170 umol/kg. It counts as functional, Mus musculus.
The nature of series [13]: Hydrolysis rate constant at pH 7.8 and 25 mM HEPES buffer. It counts as ADME. The procedure, abridged:
as §2

Series [14] can be described thus: Hydrolysis rate constant at pH 6.8 and 25 mM HEPES buffer. It counts as ADME. The procedure, abridged: as §2
Series [15] is described as follows: Hydrolysis rate constant at pH 7 and 25 mM HEPES buffer. The series is classed as ADME. In short, it runs like this:
as §2

The structures appear in SMILES notation. Some results are limits rather than exact numbers.

By T/C is commonly meant the result in the treated group divided by that in the control group, in per cent.

Consider `CCN(CC)P(N)(=O)OC(CC1NC(C)(C)CC(C)O1)c1ccccc1` (stereo unspecified), for which the LC99 with L1210 [1], with L1210 [2], in the series with P388 [3] and in the series on P388 [4] was greater than 200 µM each time.
Consider `CC[C@H]1NC(C)(C)C[C@@H](C)O1`, for which the khydr in series [5] stood at 0.0086 min⁻¹; in series [6], 0.0088 min⁻¹; in series [7], 0.0085 min⁻¹.
Consider `CCN(CC)P(=O)(OCCC1NC(C)(C)CC(C)O1)N(CC)CC` (stereo unspecified), for which the LC99 in the series with L1210 [1], in the series with L1210 [2], with P388 [3] and in the series with P388 [4] was greater than 200 µM each time.
As for `CC1CC(C)(C)NC(CCOP(=O)(N(CCCl)CCCl)N2CCOCC2)O1` (stereo unspecified), the T/C in the series with L1210 [8] and in the series on L1210 [9] was 113% each time. The LC99 in the series with L1210 [1] was 150 µM; with L1210 [2], 84 µM; with P388 [3] it was 117 µM; in the series on P388 [4] it was 56 µM. For the same compound, the RF with L1210 [10] was determined as 1.8; in the series on P388 [11], 2.1.
On to `CC1CC(C)(C)NC(CCOP(N)(=O)N(CCCl)CCCl)O1` (stereo unspecified), for which the T/C with L1210 [8] is 167%; with L1210 [12], 144%; in the series on L1210 [9], 144%. In addition, the LC99 is 145 µM in the series on L1210 [1], 21 µM in the series with L1210 [2], 92 µM in the series on P388 [3] and 19 µM with P388 [4]. Further, the RF with L1210 [10] is reported as 6.9; in the series with P388 [11] it was 4.8.
`CC1CC(C)(C)NC(CC(OP(=O)(N(CCCl)CCCl)N(CCCl)CCCl)c2ccccc2)O1` (stereo unspecified): the T/C is reported as 170% in the series with L1210 [8], 125% in the series on L1210 [12] and 150% in the series on L1210 [9]. The LC99 in the series with L1210 [1] worked out at 3 µM; in the series on L1210 [2], 2 µM; in the series with P388 [3], 2 µM; in the series on P388 [4], 2 µM. In addition, the RF in the series with L1210 [10] is recorded as 1.5; with P388 [11] it was 1.
In the case of `CC1CC(C)(C)NC(CC(OP(=O)(N(CCCl)CCCl)N2CCOCC2)c2ccccc2)O1` (stereo unspecified), the T/C in the series with L1210 [8] is recorded as 111%; with L1210 [12] it was 100%; with L1210 [9] it was 100%. Besides, the LC99 was 38 µM in the series on L1210 [1], 28 µM in the series on L1210 [2], 22 µM in the series on P388 [3] and 16 µM in the series on P388 [4]. In addition, the RF in the series on L1210 [10] and with P388 [11] was 1.4 each time.
Turning to `C[C@@H]1CC(C)(C)N[C@H](CCc2ccccc2)O1`, the khydr in [5] stood at 0.0095 min⁻¹; in [13] it was 0.0082 min⁻¹; in series [14], 0.0042 min⁻¹; in series [15], 0.0065 min⁻¹; in series [6] it was 0.0086 min⁻¹; in series [7], 0.0094 min⁻¹.
As to `CC1CC(C)(C)NC(CC(OP(N)(=O)N(CCCl)CCCl)c2ccccc2)O1` (stereo unspecified), the T/C with L1210 [12] and in the series on L1210 [9] was 125% in each case. For the same compound, the LC99 with L1210 [1] is 14 µM; with L1210 [2], 13 µM; in the series with P388 [3], 10 µM; in the series on P388 [4], 7 µM. Moreover, the values for the RF in the series on L1210 [10] and in the series with P388 [11] were 1.1 and 1.4, respectively.
For `CC1CC(C)(C)NC(CCOP(=O)(N(CCCl)CCCl)N(CCCl)CCCl)O1` (stereo unspecified), the LC99 with L1210 [1] was found to be 19 µM; in the series with L1210 [2] it was 7 µM; with P388 [3], 10 µM; in the series on P388 [4], 5 µM. The RF in the series with L1210 [10] is 2.7; in the series on P388 [11], 2.

For the origin of these results see ChEMBL document CHEMBL1125771, “Synthesis, activation, and cytotoxicity of aldophosphamide analogues” (J Med Chem, 1991).
